Results taken from ChEMBL document CHEMBL5058577, “EUbOPEN Chemogenomics Library 2 (Multiplex)” (2022).

System: HEK-293T
Assay: Multiplex assay against HEK293T
Type: toxicity, cell-based
Conditions: human
Procedure, shortened: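 Tubulin, mitochondrial-mass and membrane-permeability phenotypes are per cents of healthy-nucleus cells. Cells were gated by CellPathfinder machine learning into Hoechst high-intensity objects or normal cells, normal cells into healthy, pyknosed or fragmented nuclei, and pyknosed cells into mitotic or apoptotic. Before that, live cells stained at seeding with Hoechst33342, BioTracker Green Microtubule Cytoskeleton Dye, MitoTracker Red and Annexin V Alexa Fluor 680 were imaged on a CQ1 microscope at 37°C and 5% CO2 after compound addition.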

[1] = 12 h, 1 µM, compound concentration 1 uM, replicate 1
[2] = 12 h, 1 µM, compound concentration 1 uM, replicate 2
[3] = 12 h, 10 µM, compound concentration 10 uM, replicate 1
[4] = 12 h, 10 µM, compound concentration 10 uM, replicate 2
[5] = 24 h, 1 µM, compound concentration 1 uM, replicate 1
[6] = 24 h, 1 µM, compound concentration 1 uM, replicate 2
[7] = 24 h, 10 µM, compound concentration 10 uM, replicate 1
[8] = 24 h, 10 µM, compound concentration 10 uM, replicate 2
[9] = 48 h, 1 µM, compound concentration 1 uM, replicate 1
[10] = 48 h, 1 µM, compound concentration 1 uM, replicate 2
[11] = 48 h, 10 µM, compound concentration 10 uM, replicate 1
[12] = 48 h, 10 µM, compound concentration 10 uM, replicate 2

Oc1c(CN2CCN(c3ccccn3)CC2)cc(Cl)c2cccnc12
Population Apoptotic (%) [1]: 30%
Population Fragmented Nuclei (%) [1]: 6%
Population Healthy Nuclei (%) [1]: 83%
Population Hoechst High Intensity Objects (%) [1]: 7%
Population Membrane Permeable-Phenotype (%) [1]: 0%
Population Mitochondria Different-Phenotype (%) [1]: 44%
Population Mitotic Cells (%) [1]: 70%
Population Normal (%) [1]: 92%
Population Pyknosed Nuclei (%) [1]: 10%
Population Tubulin-Different-Phenotype (%) [1]: 34%
Total Cell Count [1]: 424
Population Apoptotic (%) [2]: 45%
Population Fragmented Nuclei (%) [2]: 5%
Population Healthy Nuclei (%) [2]: 80%
Population Mitochondria Different-Phenotype (%) [2]: 59%
Population Mitotic Cells (%) [2]: 54%
Population Pyknosed Nuclei (%) [2]: 13%
Population Tubulin-Different-Phenotype (%) [2]: 20%
Total Cell Count [2]: 354
Population Apoptotic (%) [3]: 71%
Population Fragmented Nuclei (%) [3]: 16%
Population Healthy Nuclei (%) [3]: 64%
Population Hoechst High Intensity Objects (%) [3]: 11%
Population Membrane Permeable-Phenotype (%) [3]: 0%
Population Mitochondria Different-Phenotype (%) [3]: 64%
Population Mitotic Cells (%) [3]: 28%
Population Normal (%) [3]: 88%
Population Pyknosed Nuclei (%) [3]: 18%
Population Tubulin-Different-Phenotype (%) [3]: 20%
Total Cell Count [3]: 197
Population Apoptotic (%) [4]: 73%
Population Fragmented Nuclei (%) [4]: 18%
Population Healthy Nuclei (%) [4]: 69%
Population Hoechst High Intensity Objects (%) [4]: 6%
Population Mitochondria Different-Phenotype (%) [4]: 70%
Population Mitotic Cells (%) [4]: 26%
Population Normal (%) [4]: 93%
Population Pyknosed Nuclei (%) [4]: 12%
Population Tubulin-Different-Phenotype (%) [4]: 32%
Total Cell Count [4]: 327
Population Apoptotic (%) [5]: 34%
Population Fragmented Nuclei (%) [5]: 6%
Population Healthy Nuclei (%) [5]: 84%
Population Hoechst High Intensity Objects (%) [5]: 3%
Population Membrane Permeable-Phenotype (%) [5]: 0%
Population Mitochondria Different-Phenotype (%) [5]: 22%
Population Mitotic Cells (%) [5]: 65%
Population Normal (%) [5]: 96%
Population Pyknosed Nuclei (%) [5]: 9%
Population Tubulin-Different-Phenotype (%) [5]: 23%
Total Cell Count [5]: 529
Population Apoptotic (%) [6]: 33%
Population Fragmented Nuclei (%) [6]: 7%
Population Mitochondria Different-Phenotype (%) [6]: 40%
Population Mitotic Cells (%) [6]: 66%
Population Pyknosed Nuclei (%) [6]: 8%
Population Tubulin-Different-Phenotype (%) [6]: 13%
Total Cell Count [6]: 427
Population Apoptotic (%) [7]: 93%
Population Fragmented Nuclei (%) [7]: 18%
Population Healthy Nuclei (%) [7]: 65%
Population Hoechst High Intensity Objects (%) [7]: 13%
Population Membrane Permeable-Phenotype (%) [7]: 1%
Population Mitochondria Different-Phenotype (%) [7]: 65%
Population Mitotic Cells (%) [7]: 6%
Population Normal (%) [7]: 86%
Population Pyknosed Nuclei (%) [7]: 15%
Population Tubulin-Different-Phenotype (%) [7]: 19%
Total Cell Count [7]: 227
Population Apoptotic (%) [8]: 81%
Population Fragmented Nuclei (%) [8]: 21%
Population Healthy Nuclei (%) [8]: 63%
Population Hoechst High Intensity Objects (%) [8]: 7%
Population Mitochondria Different-Phenotype (%) [8]: 78%
Population Mitotic Cells (%) [8]: 18%
Population Normal (%) [8]: 92%
Population Tubulin-Different-Phenotype (%) [8]: 34%
Total Cell Count [8]: 354
Population Apoptotic (%) [9]: 29%
Population Fragmented Nuclei (%) [9]: 12%
Population Healthy Nuclei (%) [9]: 80%
Population Hoechst High Intensity Objects (%) [9]: 3%
Population Membrane Permeable-Phenotype (%) [9]: 0%
Population Mitochondria Different-Phenotype (%) [9]: 22%
Population Mitotic Cells (%) [9]: 70%
Population Normal (%) [9]: 96%
Population Pyknosed Nuclei (%) [9]: 6%
Population Tubulin-Different-Phenotype (%) [9]: 16%
Total Cell Count [9]: 689
Population Apoptotic (%) [10]: 31%
Population Fragmented Nuclei (%) [10]: 10%
Population Healthy Nuclei (%) [10]: 83%
Population Mitochondria Different-Phenotype (%) [10]: 17%
Population Mitotic Cells (%) [10]: 68%
Population Pyknosed Nuclei (%) [10]: 5%
Population Tubulin-Different-Phenotype (%) [10]: 10%
Total Cell Count [10]: 518
Population Apoptotic (%) [11]: 83%
Population Fragmented Nuclei (%) [11]: 23%
Population Healthy Nuclei (%) [11]: 44%
Population Hoechst High Intensity Objects (%) [11]: 25%
Population Membrane Permeable-Phenotype (%) [11]: 0%
Population Mitochondria Different-Phenotype (%) [11]: 60%
Population Mitotic Cells (%) [11]: 16%
Population Normal (%) [11]: 74%
Population Pyknosed Nuclei (%) [11]: 31%
Population Tubulin-Different-Phenotype (%) [11]: 30%
Total Cell Count [11]: 204
Population Apoptotic (%) [12]: 94%
Population Fragmented Nuclei (%) [12]: 28%
Population Healthy Nuclei (%) [12]: 49%
Population Hoechst High Intensity Objects (%) [12]: 14%
Population Mitochondria Different-Phenotype (%) [12]: 81%
Population Mitotic Cells (%) [12]: 5%
Population Normal (%) [12]: 85%
Population Pyknosed Nuclei (%) [12]: 22%
Population Tubulin-Different-Phenotype (%) [12]: 42%
Total Cell Count [12]: 295
